# According to ChEMBL document CHEMBL1157319, “Altenuene derivatives from an unidentified freshwater fungus in the family Tubeufiaceae” (2006):
# Calls of active or inactive are those of the source. The rule behind the calls is not given here.
# Columns and labels:
# Bacillus subtilis = test: Antibacterial activity against Bacillus subtilis ATCC 6051 at 100 ug/disk by disk diffusion method; type: functional; settings: for zone of inhibition at 100 µg/disc: read-out: IZ
# Procedure, shortened: (§1)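 Paper disks each loaded with 100 µg of test material; gentamicin sulfate at 25 µg/disk served as the positive standard. Read-out was the diameter of the inhibition zone in mm. The same panel also included Escherichia coli ATCC 25922.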
# Staphylococcus aureus = test: Antibacterial activity against Staphylococcus aureus ATCC 29213 at 100 ug/disk by disk diffusion method; type: functional; settings: for zone of inhibition at 100 µg/disc: read-out: IZ; procedure, shortened: as §1
# Candida albicans = test: Antifungal activity against Candida albicans ATCC 14053 at 200 ug/disk by disk diffusion method; type: functional, organism-based
# Fusarium verticillioides = test: Antifungal activity against Fusarium verticillioides NRRL 25457 at 200 ug/disk by disk diffusion method; type: functional, organism-based
# Aspergillus flavus = test: Antifungal activity against Aspergillus flavus NRRL 6541 at 200 ug/disk by disk diffusion method; type: functional, organism-based
SMILES,Activity (Bacillus subtilis),Activity (Staphylococcus aureus),Activity (Candida albicans),Activity (Fusarium verticillioides),Activity (Aspergillus flavus),zone of inhibition at 100 µg/disc (Staphylococcus aureus),zone of inhibition at 100 µg/disc (Bacillus subtilis)
COc1cc(O)c2c(c1)C1=C[C@@H](O)[C@@H](O)C[C@]1(C)OC2=O,inactive,,,,,,
COc1cc(O)c2c(c1)[C@H]1C[C@H](O)[C@@H](O)C[C@]1(C)OC2=O,inactive,inactive,inactive,inactive,inactive,,
COc1cc(O)c2c(c1)C1=C[C@H](O)[C@@H](O)C[C@]1(C)OC2=O [ALTENUENE],,,,,,18 mm,20 mm
COc1cc(O)c2c(c1)C1=CC(=O)[C@H](O)C[C@]1(C)OC2=O [DEHYDROALTENUENE A],,,inactive,inactive,inactive,,13 mm
COc1cc(O)c2c(c1)C1=CC(=O)[C@@H](O)C[C@]1(C)OC2=O [DEHYDROALTENUENE B],,,inactive,inactive,inactive,14 mm,20 mm
COc1cc(O)c2c(c1)[C@H]1C[C@@H](O)[C@@H](O)C[C@]1(C)OC2=O [DIHYDROALTENUENE A],,,inactive,inactive,inactive,14 mm,50 mm
COc1cc(O)c2c(c1)C1=C[C@@H](O)[C@H](O)C[C@]1(C)OC2=O [ISOALTENUENE],,,,,,,30 mm
